Activity calls are given as the source filed them. No cut-off for these calls is given here.

One assay has as its system Aspergillus flavus. As to the kind of experiment: Antifungal activity against Aspergillus flavus NRRL 6541 at 200 ug/disk. The format is functional, organism-based.
Conditions: not given
`COc1cc(O)cc(C)c1C(=O)O[C@H]1[C@@H](OC(C)=O)[C@H](n2ccc(=O)n(C)c2=O)O[C@@H]1CO`: the result was inactive.
The same measure, in the same setting: under `COc1cc(O)cc(C)c1C(=O)O[C@H]1[C@@H](O)[C@H](n2ccc(=O)n(C)c2=O)O[C@@H]1CO` stands “inactive”.
With `COc1cc(O)cc(C)c1C(=O)O[C@H]1[C@@H](OC(C)=O)[C@H](n2ccc(=O)[nH]c2=O)O[C@@H]1CO`, the outcome was inactive.
Same read-out and setting: under `COc1cc(C)c(C(=O)O[C@H]2[C@@H](OC(C)=O)[C@H](n3ccc(=O)[nH]c3=O)O[C@@H]2CO)c(OC)c1` stands “inactive”.
As to `COc1cc(C)c(C(=O)O[C@H]2[C@@H](O)[C@H](n3ccc(=O)[nH]c3=O)O[C@@H]2CO)c(OC)c1`, the outcome was inactive.
The same measure, in the same setting: under `COc1cc(C)c(C(=O)O[C@@H]2[C@H](O)[C@@H](CO)O[C@H]2n2ccc(=O)[nH]c2=O)c(OC)c1` stands “inactive”; under `COc1cc(C)c(C(=O)O[C@H]2[C@@H](OC(C)=O)[C@H](n3ccc(=O)[nH]c3=O)O[C@@H]2CO)c(O)c1`, “inactive”.

Another assay has as its system Fusarium verticillioides. As to the kind of experiment: Antifungal activity against Fusarium verticillioides NRRL 25457 at 200 ug/disk. Type of assay: functional, organism-based.
Conditions: not given
On to `COc1cc(O)cc(C)c1C(=O)O[C@H]1[C@@H](OC(C)=O)[C@H](n2ccc(=O)n(C)c2=O)O[C@@H]1CO`, for which the result was inactive.
Consider `COc1cc(O)cc(C)c1C(=O)O[C@H]1[C@@H](O)[C@H](n2ccc(=O)n(C)c2=O)O[C@@H]1CO`, for which the outcome was inactive.
Still for that read-out and setting: under `COc1cc(O)cc(C)c1C(=O)O[C@H]1[C@@H](OC(C)=O)[C@H](n2ccc(=O)[nH]c2=O)O[C@@H]1CO` stands “inactive”.
As to `COc1cc(C)c(C(=O)O[C@H]2[C@@H](OC(C)=O)[C@H](n3ccc(=O)[nH]c3=O)O[C@@H]2CO)c(OC)c1`, the outcome was inactive.
On to `COc1cc(C)c(C(=O)O[C@H]2[C@@H](O)[C@H](n3ccc(=O)[nH]c3=O)O[C@@H]2CO)c(OC)c1`, for which the outcome was inactive.
Still for that read-out and setting: under `COc1cc(C)c(C(=O)O[C@@H]2[C@H](O)[C@@H](CO)O[C@H]2n2ccc(=O)[nH]c2=O)c(OC)c1` stands “inactive”; under `COc1cc(C)c(C(=O)O[C@H]2[C@@H](OC(C)=O)[C@H](n3ccc(=O)[nH]c3=O)O[C@@H]2CO)c(O)c1`, “inactive”.

The test system of the next assay is Staphylococcus aureus. As to the kind of experiment: Antibacterial activity against Staphylococcus aureus ATCC 29213 at 100 ug/disk. The format is functional.
Conditions: not given
The gist of the method:
(§1)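 Disk diffusion assay with 100 μg of compound per disk. Strains used were Staphylococcus aureus ATCC 29213 and Bacillus subtilis ATCC 6051. The read-out was the diameter of the zone of inhibition in mm.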
Consider `COc1cc(O)cc(C)c1C(=O)O[C@H]1[C@@H](OC(C)=O)[C@H](n2ccc(=O)n(C)c2=O)O[C@@H]1CO`, for which the outcome was inactive.
Still for that read-out and setting: the value for `COc1cc(O)cc(C)c1C(=O)O[C@H]1[C@@H](O)[C@H](n2ccc(=O)n(C)c2=O)O[C@@H]1CO` was “inactive”; that for `COc1cc(C)c(C(=O)O[C@H]2[C@@H](O)[C@H](n3ccc(=O)[nH]c3=O)O[C@@H]2CO)c(OC)c1` was “inactive”.
For the compound `COc1cc(C)c(C(=O)O[C@@H]2[C@H](O)[C@@H](CO)O[C@H]2n2ccc(=O)[nH]c2=O)c(OC)c1`, the result was inactive.
In the case of `COc1cc(C)c(C(=O)O[C@H]2[C@@H](OC(C)=O)[C@H](n3ccc(=O)[nH]c3=O)O[C@@H]2CO)c(O)c1`, the outcome was inactive.

Staying with this assay, now noted: read-out: IZ.
For `COc1cc(C)c(C(=O)O[C@H]2[C@@H](OC(C)=O)[C@H](n3ccc(=O)[nH]c3=O)O[C@@H]2CO)c(OC)c1`, the zone of inhibition at 100 µg/disc amounted to 18 mm.

Another assay concerns Candida albicans. As to the kind of experiment: Antifungal activity against Candida albicans ATCC 14053 at 200 ug/disk.
Conditions: not given
Type of assay: functional, organism-based.
For `COc1cc(O)cc(C)c1C(=O)O[C@H]1[C@@H](OC(C)=O)[C@H](n2ccc(=O)n(C)c2=O)O[C@@H]1CO`, the outcome was inactive.
Consider `COc1cc(O)cc(C)c1C(=O)O[C@H]1[C@@H](O)[C@H](n2ccc(=O)n(C)c2=O)O[C@@H]1CO`, for which the outcome was inactive.
As to `COc1cc(O)cc(C)c1C(=O)O[C@H]1[C@@H](OC(C)=O)[C@H](n2ccc(=O)[nH]c2=O)O[C@@H]1CO`, the result was inactive.
On to `COc1cc(C)c(C(=O)O[C@H]2[C@@H](OC(C)=O)[C@H](n3ccc(=O)[nH]c3=O)O[C@@H]2CO)c(OC)c1`, for which the outcome was inactive.
As to `COc1cc(C)c(C(=O)O[C@H]2[C@@H](O)[C@H](n3ccc(=O)[nH]c3=O)O[C@@H]2CO)c(OC)c1`, the outcome was inactive.
Still for that read-out and setting: the value for `COc1cc(C)c(C(=O)O[C@@H]2[C@H](O)[C@@H](CO)O[C@H]2n2ccc(=O)[nH]c2=O)c(OC)c1` was “inactive”; that for `COc1cc(C)c(C(=O)O[C@H]2[C@@H](OC(C)=O)[C@H](n3ccc(=O)[nH]c3=O)O[C@@H]2CO)c(O)c1` was “inactive”.

The test system of another assay is Bacillus subtilis. As to the kind of experiment: Antibacterial activity against Bacillus subtilis at 100 ug/disk. Type of assay: functional.
Conditions: not given
The gist of the method:
as §1
`COc1cc(O)cc(C)c1C(=O)O[C@H]1[C@@H](OC(C)=O)[C@H](n2ccc(=O)n(C)c2=O)O[C@@H]1CO`: the result was inactive.
As to `COc1cc(O)cc(C)c1C(=O)O[C@H]1[C@@H](O)[C@H](n2ccc(=O)n(C)c2=O)O[C@@H]1CO`, the outcome was inactive.
Same read-out and setting: under `COc1cc(C)c(C(=O)O[C@H]2[C@@H](O)[C@H](n3ccc(=O)[nH]c3=O)O[C@@H]2CO)c(OC)c1` stands “inactive”; under `COc1cc(C)c(C(=O)O[C@@H]2[C@H](O)[C@@H](CO)O[C@H]2n2ccc(=O)[nH]c2=O)c(OC)c1`, “inactive”.
The same measure, in the same setting: under `COc1cc(C)c(C(=O)O[C@H]2[C@@H](OC(C)=O)[C@H](n3ccc(=O)[nH]c3=O)O[C@@H]2CO)c(O)c1` stands “inactive”.

Still in this assay, the particulars now being: read-out: IZ.
Take `COc1cc(O)cc(C)c1C(=O)O[C@H]1[C@@H](OC(C)=O)[C@H](n2ccc(=O)[nH]c2=O)O[C@@H]1CO`: the zone of inhibition at 100 µg/disc came out at 12 mm.

The values above are taken from ChEMBL document CHEMBL1140638, “Kipukasins, nucleoside derivatives from Aspergillus versicolor” (2007).
